Compound activity (PubChem BioAssay)
Rows were chosen to be rich in hits. Some 3.5% of all compounds tested hit in one or more screens of this group.
NF-kB neuron act: raises NF-kB expression in human neuronal cells; actives 1.6% (n = 190,000); AID 1239; NF-kB reporter expression; hits give high values; fold change at 12.5 µM; in the data active = fold change above about 3.3
Pf gametocyte: inhibitors of late stage P. falciparum gametocyte viability; actives 0.065% (n = 150,000); P. falciparum stage V gametocytes, ATP luminescence, 24 h; AID 743093; inhibition, % at 10.9 µM;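 active = inhibition above the mean plus 3 SD of compounds within the control limits, set per campaign, cut at about 38% in these data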
FLuc act counter: affects firefly luciferase, flagging false hits in luciferase stimulation screens. activation factor at 10 µM. AID 1027. ATPlite luciferase biochemical, luminescence, 10 min; 0 = ATP-free wells, 1 = DMSO control. 200,000 tested, under 10 active. P08659;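 active = luciferase activation factor, scaled between plate controls, of at least 2 with compound at 10 µM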
Target sequence (P08659 whole entry, looked up): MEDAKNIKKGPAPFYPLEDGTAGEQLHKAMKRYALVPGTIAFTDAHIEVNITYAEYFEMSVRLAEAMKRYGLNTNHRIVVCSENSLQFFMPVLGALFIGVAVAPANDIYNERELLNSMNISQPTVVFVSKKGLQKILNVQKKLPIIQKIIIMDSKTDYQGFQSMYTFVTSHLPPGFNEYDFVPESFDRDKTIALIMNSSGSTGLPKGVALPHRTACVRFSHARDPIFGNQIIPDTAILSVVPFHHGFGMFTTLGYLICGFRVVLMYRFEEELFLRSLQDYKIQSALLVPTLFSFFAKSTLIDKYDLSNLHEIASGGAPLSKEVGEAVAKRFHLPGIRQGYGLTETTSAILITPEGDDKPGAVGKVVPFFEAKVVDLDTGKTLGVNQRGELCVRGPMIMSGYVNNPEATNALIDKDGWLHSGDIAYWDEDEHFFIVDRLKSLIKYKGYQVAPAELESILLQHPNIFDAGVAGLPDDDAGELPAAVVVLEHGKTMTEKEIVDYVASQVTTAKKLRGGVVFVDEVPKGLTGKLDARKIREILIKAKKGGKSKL
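Assay system: Luciferase/luciferin reagent mix; Medium: PBS as buffer for the ATP substrate; Dosing: test compounds dosed from 2 mM stocks in 100% DMSO; Times: 10 min, room temperature; Signal: luminescence from luciferase reaction; Read-out: luciferase activation; Controls: No-ATP low control, compound-free enzyme-plus-ATP high control.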
APP 5'UTR act: APP 5'UTR luciferase reporter activation; SH-SY5Y APP 5'UTR luciferase reporter, luminescence; zero percent = DMSO vehicle wells; activation, % at 2 µM; actives 1% (n = 190,000);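 active = activation above a set limit, based on mean plus 3 SD of controls, cut at about 140% in these data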
STAT1 act: increases IFN-gamma driven STAT1 reporter signal. NIH 3T3 STAT1-luciferase reporter, luminescence; 100% = IFN-gamma alone, no compound. activation (% of control), % at 5.5 µM. actives 2.6% (n = 200,000). AID 932;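 active = activation above the screen-wide mean activation plus 3 SD, cut at about 130% in these data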
FLuc inhib CS: inhibits firefly luciferase, flagging false hits in luciferase inhibition screens. ATPLite firefly luciferase biochemical luminescence, 10 min. inhibition, % at 10 µM. actives 1.5% (n = 200,000);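 active = inhibition above about 50% when tested at 10 µM, limit read from the data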
Each line names hits and unclear results; the compound was inactive in the other large screens.

CCOC(=O)c1ccc(Nc2ncccc2[N+](=O)[O-])cc1	NF-kB neuron act 7.8, APP 5'UTR act 151, STAT1 act 135
Cc1ccccc1Oc1ccc(Oc2ccccc2C)nn1	STAT1 act 131
COc1ccc(-c2cc3nc(C)cc(N)n3n2)cc1	NF-kB neuron act 4.14, APP 5'UTR act 147.4, FLuc inhib CS 95.3 (no result: Pf gametocyte)
CCc1nc(Sc2nc(C)cc(C)n2)c2oc3ccccc3c2n1	NF-kB neuron act 4.3 (no result: APP 5'UTR act)
C=CC[C@@H](CC(=O)N[C@H](CO)Cc1ccccc1)C(=O)N[C@H](COC(=O)[C@@H](CC=C)Cc1ccc(F)cc1)Cc1c[nH]c2ccccc12	none (no result: NF-kB neuron act, FLuc act counter, APP 5'UTR act, STAT1 act, FLuc inhib CS)
c1ccc(-n2cnc3cc(NCc4ccccn4)ccc32)cc1	STAT1 act 131
Cc1cc(NC(=O)c2ccccc2F)ncc1NC(=O)c1cccs1	none (no result: Pf gametocyte)
O=C(Nc1nc2ccccc2n1CCN1CCCC1)c1ccc(Cl)cc1	none
Fc1ccc(Nc2nc3ccccc3s2)cc1	NF-kB neuron act 3.3, STAT1 act 146
O=C(Nc1ccc2nn(-c3ccccc3)nc2c1)c1cccs1	STAT1 act 136
Cc1nc2cc(C(=O)O)ccc2s1	STAT1 act 143
CC(=O)Oc1oc(-c2ccccc2)nc1C=Nc1ccccc1	none
O=C1C(=Cc2ccco2)C(=O)c2ccccc21	none (no result: Pf gametocyte)
O=C(N/N=C/c1cccs1)C(=O)Nc1cccc(Cl)c1	none
COc1ccc2nc(-c3ccc(N)cc3)[nH]c2c1	FLuc inhib CS 65 (no result: Pf gametocyte)
Cc1nc(Sc2nnnn2C)c2c3c(sc2n1)CCC3	NF-kB neuron act 12.3
Cc1ccsc1/C=N/Nc1nc(=O)[nH]nc1C	FLuc inhib CS 52 (no result: Pf gametocyte)
Cc1ccc(NC(=O)Cn2nc(C)c(S(=O)(=O)N(C)C)c2C)cc1	none
COCCn1c(=S)[nH]c2ccccc21	none (no result: Pf gametocyte)
Nc1cccc(-c2cn(-c3cc4cc(C#CC5(O)CCCCC5)ccc4oc3=O)nn2)c1	none (no result: NF-kB neuron act, FLuc act counter, APP 5'UTR act, STAT1 act, FLuc inhib CS)
Cc1ccc(CSc2nc3ccncc3n2CC(=O)Nc2cc(C)cc(C)c2)cc1	FLuc inhib CS 50 (no result: Pf gametocyte)
Cc1ccc(NC(=O)COC(=O)CSC(=S)N2CCOCC2)cc1	none
CCCCn1c(/N=C/c2ccc(N(C)C)cc2)nc2ccccc21	FLuc inhib CS 61 (no result: Pf gametocyte)
CN(C)C=NC(=O)c1cc(C(=O)c2ccccc2Cl)c[nH]1	none
COC(=O)[C@]12C(=O)NC[C@H](CN1c1ccc(C(F)(F)F)cc1)N2C	none (no result: NF-kB neuron act, FLuc act counter, APP 5'UTR act, STAT1 act, FLuc inhib CS)
Cc1csc(C(C#N)C(=O)c2cc3ccccc3o2)n1 (configuration not stated)	FLuc inhib CS 88 (no result: Pf gametocyte)
COc1cccc(NC(=O)C(=O)NCc2ccncc2)c1	STAT1 act 129
CC(=O)c1c(O)c2ccccc2n(C)c1=O	none
Cc1cc(C(=O)COC(=O)c2ccncc2)c(C)n1Cc1ccco1	STAT1 act 129, FLuc inhib CS 79
O=c1c2ccccc2nc2sc(Nc3ccc(F)cc3)nn12	none (no result: NF-kB neuron act, FLuc act counter, APP 5'UTR act, STAT1 act, FLuc inhib CS)
CCOP(=O)(O)c1ccccc1OCCCCCOc1ccccc1P(=O)(O)OCC	none
Cc1ccc(NC(=S)N2CCC(c3ccccc3)C2)c(Cl)c1 (configuration not stated)	NF-kB neuron act 6.5, APP 5'UTR act 190, FLuc inhib CS 74
O=C(NCC1OCCCN1S(=O)(=O)c1cc(F)ccc1F)C(=O)NC1CCCCCC1 (configuration not stated)	STAT1 act 138
c1csc(-c2nc3ccccc3s2)c1	none (no result: NF-kB neuron act, FLuc act counter, APP 5'UTR act, STAT1 act, FLuc inhib CS)
CC1CCN(c2nc3ccc(C(=O)O)cc3s2)CC1	NF-kB neuron act 6.7, FLuc inhib CS 58 (no result: Pf gametocyte)
CCOCCCNS(=O)(=O)c1ccc(NC(=O)C2CC(=O)N(c3ccc(C)cc3)C2)cc1 (configuration not stated)	none
Cc1ccc(/C([O-])=C(/C(=S)NCc2ccco2)[n+]2ccccc2)cc1	none (no result: Pf gametocyte, APP 5'UTR act)
S=C(Nc1ccccc1Cl)N1CCC(c2ccccc2)C1 (configuration not stated)	NF-kB neuron act 3.4, STAT1 act 148
CCc1nc(Sc2nnnn2-c2ccccc2)c2c3c(sc2n1)CCCC3	NF-kB neuron act 7.95
O=c1n(-c2ccc(Br)cc2)cnn1-c1ncccc1[N+](=O)[O-]	STAT1 act 130
Cc1ccccc1Nc1nn2c(=O)c3ccccc3nc2s1	STAT1 act 138
COc1ccc2nc(N3CCOCC3)cc(C)c2c1	NF-kB neuron act 5 (no result: Pf gametocyte)
Cc1nc2ccccc2nc1N1CCC(C)CC1	none (no result: Pf gametocyte)
Cc1cc(C)n2nc(-c3cccc(Br)c3)cc2n1	none (no result: NF-kB neuron act, FLuc act counter, APP 5'UTR act, STAT1 act, FLuc inhib CS)
CN1C2C=C3C(C#N)=C(N)C(C#N)(C#N)[C@@H](c4cccs4)C3C1CC2 (some centres not stated)	NF-kB neuron act 4.4
COc1ccc(N=Cc2nc(-c3ccccc3)oc2OC(=O)c2ccccc2)cc1	STAT1 act 132 (no result: Pf gametocyte)
C/C(=N/NC(=O)c1cccs1)c1cccs1	none (no result: NF-kB neuron act, FLuc act counter, APP 5'UTR act, STAT1 act, FLuc inhib CS)
Cc1c(C(=O)N(C)C)sc2nc(-c3ccccn3)[nH]c(=O)c12	none
CC1(C)CC(=O)C2(CC3=C(CC(C)(C)CC3=O)O2)C(=O)C1	none (no result: Pf gametocyte)
Cc1csc(-c2cnn(-c3ccccc3)c2NC(=O)c2cccc(C(F)(F)F)c2)n1	none (no result: APP 5'UTR act)
CC(=O)OCC(=O)Nc1ccccc1C	none
Cc1ccccc1OCc1csc(N)n1	none
Cc1ccsc1/C=N/NC(=O)c1ccc(-n2cccc2)cc1	STAT1 act 129
O=C(Nc1ccc(NC(=O)c2ccccc2Br)cc1)c1ccccc1	none (no result: NF-kB neuron act, FLuc act counter, APP 5'UTR act, STAT1 act, FLuc inhib CS)
COc1ccccc1C(=O)NCC(=O)N/N=C/c1cccc(Cl)c1	none
Cc1c(C(=O)Nc2ccncc2)oc2ccccc12	none
CC(=O)OCC(=O)N1N=C(c2ccc3ccccc3c2)CC1c1ccccc1 (configuration not stated)	STAT1 act 139
O=C(NC(=S)Nc1ncc(Br)cc1Br)c1cncc(Br)c1	none (no result: Pf gametocyte)
COC(=O)C(C)N1C(=O)S/C(=C/c2cc(C)n(C(C)C)c2C)C1=O (configuration not stated)	STAT1 act 138, FLuc inhib CS 51 (no result: Pf gametocyte)
COc1cc(C2NC(=O)NC(c3ccccc3)=C2C(C)=O)c(Cl)cc1OCC(=O)O (configuration not stated)	APP 5'UTR act 199
NC(=O)c1ccccc1NC(=O)/C=C/c1ccccc1	NF-kB neuron act 3.6, STAT1 act 129, FLuc inhib CS 82
Cc1cccn2cc(-c3ccccc3)nc12	NF-kB neuron act 4.3, APP 5'UTR act 154, STAT1 act 138, FLuc inhib CS 69
COc1ccc(Cl)cc1NC(=S)NNC(=O)C1(C)CC1(Cl)Cl (configuration not stated)	none
Cc1ccc2nc(-c3cccc(N)c3)oc2c1	NF-kB neuron act 3.9, FLuc inhib CS 93 (no result: APP 5'UTR act)
Cc1ccsc1/C=N\NC(=O)c1n[nH]c2c1CCC2	NF-kB neuron act 4.8, FLuc inhib CS 71
CC(CCc1ccccc1)NC(=O)c1cccc(F)c1 (configuration not stated)	none (no result: NF-kB neuron act, FLuc act counter, APP 5'UTR act, STAT1 act, FLuc inhib CS)
Brc1ccc(-c2nnc(-c3cccnc3)o2)cc1	none (no result: NF-kB neuron act, FLuc act counter, APP 5'UTR act, STAT1 act, FLuc inhib CS)
OC1CCN(c2c3c(nc4cc(-c5cccc(F)c5)nn24)CCCC3)CC1	none
